# Test results published in ChEMBL document CHEMBL3351997, “Synthesis of novel tylophorine derivatives and evaluation of their anti-inflammatory activity” (ACS Med Chem Lett, 2014).
# Experiments:
# RAW264.7 [1] = experiment: Antiinflammatory activity against mouse RAW264.7 cells assessed as inhibition of LPS-induced TNFalpha production after 6 hrs by ELISA; format: functional, cell-based; settings: RAW264.7, 6 h
# [2] = Antiinflammatory activity against BALB/c mouse splenocytes assessed as inhibition of LPS-induced TNFalpha production after 4 hrs by ELISA; format: functional, cell-based; settings: Splenocyte
# Outline: (§1)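 Splenocytes from BALB/c mice were cultured with LPS (100 ng/mL) plus compound for 4 h or 24 h. TNF-α in the supernatants was measured by ELISA. Values are mean ± SD of at least three independent experiments, each run in duplicate.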
# T-cell [3] = experiment: Induction of Foxp3 expression in B6 Foxp3-GFP mouse CD4-positive T cells assessed as increase in iTregs at 100 nM after 3 days by flow cytometry; format: functional
# Outline: (§2)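 Naive CD4+ T cells were sorted from B6 Foxp3-GFP reporter mice and cultured with compound plus TGF-β (5 ng/mL) for 3 days. Harvested cells were read by flow cytometry as the percentage of GFP+ (Foxp3+) iTregs. Values are mean ± SD of at least three independent experiments, each run in duplicate.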
# RAW264.7 [4] = experiment: Cytotoxicity against mouse RAW264.7 cells after 48 hrs by MTT assay; format: cell-based; settings: RAW264.7, 48 h
# Outline: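 Raw 264.7 murine macrophages were cultured with a range of compound concentrations for 48 h, with vehicle-treated cells as control. The 50% cytotoxic concentration (CC50) was determined, with values representative of three experiments.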
# [5] = Antiinflammatory activity against BALB/c mouse splenocytes assessed as inhibition of LPS-induced TNFalpha production after 24 hrs by ELISA; format: functional, cell-based; settings: Splenocyte; outline: as §1
# T-cell [6] = experiment: Inhibition of Foxp3 expression in B6 Foxp3-GFP mouse CD4-positive T cells assessed as iTregs at 100 nM after 3 days by flow cytometry; format: functional; settings: for inhibition at 0.1 µM: Mus musculus, T-cell, 72 h; outline: as §2
# T-cell [7] = experiment: Induction of Foxp3 expression in B6 Foxp3-GFP mouse CD4-positive T cells assessed as increase in iTregs at 1 uM after 3 days by flow cytometry; format: functional; outline: as §2
# T-cell [8] = experiment: Induction of Foxp3 expression in B6 Foxp3-GFP mouse CD4-positive T cells at 100 nM after 3 days by flow cytometry in presence of 5 ng/ml TGF-beta (reference value: 37.15 %); format: functional; outline: as §2
# T-cell [9] = experiment: Induction of Foxp3 expression in B6 Foxp3-GFP mouse CD4-positive T cells at 1 nM after 3 days by flow cytometry in presence of 5 ng/ml TGF-beta (reference value: 37.15 %); format: functional; outline: as §2
# T-cell [10] = experiment: Induction of Foxp3 expression in B6 Foxp3-GFP mouse CD4-positive T cells at 1 uM after 3 days by flow cytometry in presence of 5 ng/ml TGF-beta (reference value: 37.15 %); format: functional; outline: as §2
# T-cell [11] = experiment: Induction of Foxp3 expression in B6 Foxp3-GFP mouse CD4-positive T cells at 1 nM after 3 days by flow cytometry in presence of 5 ng/ml TGF-beta; format: functional; outline: as §2
# T-cell [12] = experiment: Induction of Foxp3 expression in B6 Foxp3-GFP mouse CD4-positive T cells at 10 nM after 3 days by flow cytometry in presence of 5 ng/ml TGF-beta (reference value: 37.15 %); format: functional; outline: as §2
# RAW264.7 [13] = experiment: Cytotoxicity against mouse RAW264.7 cells assessed as cell death at 1 uM after 48 hrs by MTT assay; format: cell-based; settings: raw264.7, 48 h
# [14] = Solubility of the compound in DMSO; format: physicochemical
# [15] = Solubility of the compound in water; format: physicochemical; settings: buffer
Structure (SMILES),IC50 (RAW264.7 [1]),IC50 [2],IC50 (RAW264.7 [4]),IC50 [5],Activity (T-cell [7]),further results
COc1cc2c3c(c4cc(OC)c(OC)cc4c2cc1OC)[C@@H](O)[C@H]1CCCN1C3,0.238 µM,0.133 µM,0.242 µM,0.783 µM,–,Activity (T-cell [3]): 12%
COc1cc2c3c(c4cc(OC)c(OC)cc4c2cc1OC)[C@H](O)[C@H]1CCCN1C3,0.817 µM,0.61 µM,1.16 µM,0.965 µM,–,Activity (T-cell [3]): 5%
CC1(C)C2CC[C@]1(S(=O)(=O)O)C(=O)C2.COc1cc2c3c(c4cc(OC)c(OC)cc4c2cc1OC)CN1CCCC1C3 (centres undefined),0.027 µM,0.03 µM,0.033 µM,0.338 µM,–,inhibition at 0.1 µM (T-cell [6]): 2%
COc1cc(/C=C/C(=O)O)ccc1O.COc1cc2c3c(c4cc(OC)c(OC)cc4c2cc1OC)CN1CCCC1C3 (centres undefined),0.135 µM,0.213 µM,0.093 µM,0.329 µM,–,Activity (T-cell [3]): 0.8%
COc1cc2c3c(c4cc(OC)c(OC)cc4c2cc1OC)CN1CCCC1C3.O=C(O)c1cc(S(=O)(=O)O)ccc1O (centres undefined),0.283 µM,0.21 µM,0.16 µM,0.16 µM,–,Activity (T-cell [3]): 29%
COc1cc2cc(CN3CCC[C@H]3CO)c3cc(OC)c(OC)cc3c2cc1OC,307 µM,265 µM,422 µM,304 µM,0.2%,–
COC(=O)[C@@H]1CCCN1C(=O)c1cc2cc(OC)c(OC)cc2c2cc(OC)c(OC)cc12,217 µM,211 µM,320 µM,363 µM,5%,–
COc1cc2cc(CN3CCCCC3C(=O)O)c3cc(OC)c(OC)cc3c2cc1OC (centres undefined),354 µM,292 µM,357 µM,389 µM,0.7%,–
COC(=O)C1CCCCN1C(=O)c1cc2cc(OC)c(OC)cc2c2cc(OC)c(OC)cc12 (centres undefined),227 µM,301 µM,116 µM,329 µM,7%,–
COc1cc2cc(CN3CCC[C@H]3C(=O)O)c3cc(OC)c(OC)cc3c2cc1OC,200 µM,234 µM,418 µM,231 µM,2%,–
COC(=O)[C@@H]1CCCN1Cc1cc2cc(OC)c(OC)cc2c2cc(OC)c(OC)cc12,216 µM,153 µM,469 µM,275 µM,19%,–
COc1cc2cc(CN3CCCCC3CO)c3cc(OC)c(OC)cc3c2cc1OC (centres undefined),41 µM,38 µM,513 µM,92 µM,41%,Activity (T-cell [8]): 51.92%; Activity (T-cell [9]): 40.42%; Activity (T-cell [10]): 73.94%; Activity (T-cell [11]): 100%; Activity (T-cell [12]): 41.25%
COc1cc2cc(CN3CCC(O)CC3)c3cc(OC)c(OC)cc3c2cc1OC,231 µM,265 µM,132 µM,273 µM,5%,–
COC(=O)CCCCCNC(=O)c1cc2cc(OC)c(OC)cc2c2cc(OC)c(OC)cc12,241 µM,156 µM,423 µM,257 µM,16%,–
COc1cc2cc(C(=O)NCCCCCCO)c3cc(OC)c(OC)cc3c2cc1OC,236 µM,251 µM,305 µM,317 µM,7%,–
COC(=O)CCCCCNCc1cc2cc(OC)c(OC)cc2c2cc(OC)c(OC)cc12,227 µM,115 µM,515 µM,213 µM,47%,–
COc1cc2c3c(c4cc(OC)c(OC)cc4c2cc1OC)[C@H](O)[C@@H]1CCCN1C3,0.036 µM,0.02 µM,0.053 µM,0.097 µM,–,Activity (T-cell [8]): 40%; Activity (T-cell [3]): 39%; Activity (RAW264.7 [13]): Toxic; solubility [14]: soluble
COc1cc2c3c(c4cc(OC)c(OC)cc4c2cc1OC)[C@@H](O)[C@@H]1CCCN1C3,0.35 µM,0.37 µM,1.06 µM,1.29 µM,–,Activity (T-cell [3]): 29%
COc1cc2c3c(c4cc(OC)c(OC)cc4c2cc1OC)CN1CCCC1C3 (racemic) [(+/-)-TYLOPHORINE],–,–,–,–,–,inhibition (INH) (T-cell [6]): 34%
COc1cc2c3c(c4cc(OC)c(OC)cc4c2cc1OC)CN1CCC[C@H]1C3 [(S)-TYLOPHORINE],–,–,–,–,–,inhibition at 0.1 µM (T-cell [6]): 44%
COc1cc2c3c(c4cc(OC)c(OC)cc4c2cc1OC)CN1CCCC1C3.O=C(O)CC(O)C(=O)O (centres undefined) [TYLOPHORINE 2-HYDROXYSUCCINIC ACID SALT],–,–,–,–,–,solubility [15]: soluble
COc1cc2c3c(c4cc(OC)c(OC)cc4c2cc1OC)CN1CCCC1C3.O=C(O)c1ccccc1 (centres undefined) [TYLOPHORINE BENZOIC ACID SALT],–,–,–,–,–,inhibition (INH) (T-cell [6]): 1%
COc1cc2c3c(c4cc(OC)c(OC)cc4c2cc1OC)CN1CCCC1C3.I (centres undefined) [TYLOPHORINE HYDROIODIDE],–,–,–,–,–,inhibition (INH) (T-cell [6]): 12%
COc1cc2c3c(c4cc(OC)c(OC)cc4c2cc1OC)CN1CCCC1C3.Nc1ccc(S(=O)(=O)O)cc1 (centres undefined) [TYLOPHORINE P-AMINOBENZENESULFONIC ACID SALT],0.248 µM,0.215 µM,0.175 µM,0.193 µM,–,inhibition at 0.1 µM (T-cell [6]): 3%
COc1cc2c3c(c4cc(OC)c(OC)cc4c2cc1OC)CN1CCCC1C3.O=C(O)c1ccc(O)cc1 (centres undefined) [TYLOPHORINE P-HYDROXYBENZOIC ACID SALT],0.511 µM,0.76 µM,0.651 µM,0.972 µM,–,inhibition at 0.1 µM (T-cell [6]): 5%
COc1cc2c3c(c4cc(OC)c(OC)cc4c2cc1OC)CN1CCCC1C3.O=C(O)c1ccccc1O (centres undefined) [TYLOPHORINE SALICYLIC ACID SALT],–,–,–,–,–,inhibition (INH) (T-cell [6]): 4%
